Experimental data as given in ChEMBL document CHEMBL1221269, “Synthesis of 3,3-diindolyl oxyindoles efficiently catalysed by FeCl3 and their in vitro evaluation for anticancer activity” (Bioorg Med Chem Lett, 2010).
Calls of active or inactive are those of the source. No cut-off for these calls is given here.

How the values were obtained:
Type in all cases: functional, cell-based
[1] = tested on: A549; experiment: Cytotoxicity against human A549 cells after 48 hrs by MTT assay; settings: A549, 48 h
How it was run: (§1)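 Cells seeded at 2.0×10^4 per well in 96-well plates, exposed to a range of test concentrations for 48 h. Medium then replaced with fresh medium containing MTT at 100 µg/mL for 2–3 h. Formazan dissolved in DMSO, OD read at 540 nm with 620 nm reference. Viability taken as treated vs untreated absorbance. IC50 in µM, mean of three separate experiments. Highest concentration tested 100 µM.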

[2] = tested on: SK-N-SH; experiment: Cytotoxicity against human SK-N-SH cells after 48 hrs by MTT assay; how it was run: as §1
[3] = tested on: MCF7; experiment: Cytotoxicity against human MCF7 cells after 48 hrs by MTT assay; settings: MCF7, 48 h; how it was run: as §1
[4] = tested on: HepG2; experiment: Cytotoxicity against human HepG2 cells after 48 hrs by MTT assay; settings: HepG2, 48 h; how it was run: as §1
[5] = tested on: DU-145; experiment: Cytotoxicity against human DU145 cells after 48 hrs by MTT assay; settings: DU-145, 48 h; how it was run: as §1
[6] = tested on: MCF7; experiment: Cytotoxicity against human MCF7 cells at up to 100 uM after 48 hrs by MTT assay; how it was run: as §1

Row | SMILES | IC50 [1] [µM] | IC50 [2] [µM] | IC50 [3] [µM] | IC50 [4] [µM] | IC50 [5] [µM] | Activity [6]
1 | O=C1Nc2ccccc2C1(c1c[nH]c2ccccc12)c1c[nH]c2ccccc12 | 8.6 | 11.3 | 49.8 | 20.4 | 8.7 | 
2 | COc1cccc2[nH]cc(C3(c4c[nH]c5cccc(OC)c45)C(=O)Nc4ccccc43)c12 | 15.3 | 4.7 | 14.1 | 9 | 5 | 
3 | Cn1cc(C2(c3cn(C)c4ccccc34)C(=O)Nc3ccc(F)cc32)c2ccccc21 | 17.5 | 6.5 | 9.2 | 13 | 11 | 
4 | COc1ccc2c(C3(c4c[nH]c5cc(OC)ccc45)C(=O)Nc4ccc(F)cc43)c[nH]c2c1 | 14.4 | 4.1 | 12 | 16 | 13.1 | 
5 | O=C1Nc2ccccc2C1(c1c[nH]c2ccc(Cl)cc12)c1c[nH]c2ccc(Cl)cc12 | 8.3 | 9.4 |  | 14.6 | 8.1 | inactive
6 | O=C1Nc2ccc(F)cc2C1(c1c[nH]c2ccc([N+](=O)[O-])cc12)c1c[nH]c2ccc([N+](=O)[O-])cc12 | 7.7 | 6.8 |  | 23.8 | 7.5 | inactive
7 | O=C1Nc2ccccc2C1(c1c[nH]c2ccc([N+](=O)[O-])cc12)c1c[nH]c2ccc([N+](=O)[O-])cc12 | 10.3 | 11.8 |  | 23.4 | 8 | inactive
8 | O=C1Nc2ccc(F)cc2C1(c1c[nH]c2ccc(Cl)cc12)c1c[nH]c2ccc(Cl)cc12 | 12.1 | 8.5 | 24.8 | 16.6 | 19.6 | 
9 | O=C1Nc2ccc(F)cc2C1(c1c[nH]c2ccc(Br)cc12)c1c[nH]c2ccc(Br)cc12 | 10.3 | 2.8 | 12.8 | 12.8 | 16.3 | 
10 | COc1ccc2[nH]cc(C3(c4c[nH]c5ccc(OC)cc45)C(=O)Nc4ccc(F)cc43)c2c1 | 10.6 | 7 |  | 36.6 | 3.6 | inactive
11 | COc1cccc2[nH]cc(C3(c4c[nH]c5cccc(OC)c45)C(=O)Nc4ccc(F)cc43)c12 | 7.8 | 12.1 | 7.5 | 18 | 9.4 | 
12 | O=C1Nc2ccc(F)cc2C1(c1c[nH]c2ccccc12)c1c[nH]c2ccccc12 | 12.7 | 67.3 | 23.6 | 6.6 | 12.8 | 
13 | Cn1cc(C2(c3cn(C)c4ccccc34)C(=O)Nc3ccccc32)c2ccccc21 | 10.1 | 5.1 |  | 12 | 5.6 | inactive
14 | COc1ccc2[nH]cc(C3(c4c[nH]c5ccc(OC)cc45)C(=O)Nc4ccccc43)c2c1 | 11.2 | 3.9 | 33.6 | 30.2 | 2.2 | 
15 | COc1ccc2c(C3(c4c[nH]c5cc(OC)ccc45)C(=O)Nc4ccccc43)c[nH]c2c1 | 7.8 | 13.6 | 45.4 | 12 | 1.2 | 
16 | O=C1Nc2ccccc2C1(c1c[nH]c2ccc(Br)cc12)c1c[nH]c2ccc(Br)cc12 | 8 | 13.2 | 46.8 | 15.8 | 3.6 | 
